Target: T1, Pendrin (Homo sapiens, UniProt O43511)
T1 sequence (O43511 whole entry): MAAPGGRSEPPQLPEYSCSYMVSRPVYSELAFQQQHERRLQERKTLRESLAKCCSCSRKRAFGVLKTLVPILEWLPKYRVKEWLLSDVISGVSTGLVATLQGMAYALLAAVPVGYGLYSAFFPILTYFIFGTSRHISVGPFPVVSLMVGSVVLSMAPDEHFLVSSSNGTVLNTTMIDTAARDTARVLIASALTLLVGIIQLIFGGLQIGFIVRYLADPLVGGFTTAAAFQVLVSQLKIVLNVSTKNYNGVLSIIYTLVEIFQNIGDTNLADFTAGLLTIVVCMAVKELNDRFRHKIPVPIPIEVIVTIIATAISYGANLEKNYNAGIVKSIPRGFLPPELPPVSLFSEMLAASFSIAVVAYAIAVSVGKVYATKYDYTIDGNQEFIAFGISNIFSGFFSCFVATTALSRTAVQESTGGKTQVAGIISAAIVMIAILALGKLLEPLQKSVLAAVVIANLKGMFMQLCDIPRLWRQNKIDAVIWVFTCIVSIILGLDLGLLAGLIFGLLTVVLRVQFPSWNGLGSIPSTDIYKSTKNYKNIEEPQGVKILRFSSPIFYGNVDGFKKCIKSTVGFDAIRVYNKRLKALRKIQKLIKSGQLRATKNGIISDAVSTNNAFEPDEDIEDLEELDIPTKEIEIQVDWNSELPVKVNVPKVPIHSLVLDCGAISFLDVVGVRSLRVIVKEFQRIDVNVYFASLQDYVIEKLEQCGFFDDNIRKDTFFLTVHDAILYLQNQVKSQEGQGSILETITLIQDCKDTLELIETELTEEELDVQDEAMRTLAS
Test: Inhibition of human PDS stably expressed in FRT cells coexpressing EYFP-H148Q/I152L/F46L assessed as reduction in I-/Cl- exchange incubated for 10 mins by fluorescence based assay
Format: cell-based

| SMILES | IC50 [µM] |
| --- | --- |
| Cn1nc(COc2cccc(F)c2)c2c1CCN(C(=O)Nc1ccc(Cl)cc1)C2 | 7 |

Target: T2, Pendrin (Mus musculus, UniProt Q9R155)
T2 sequence (Q9R155 whole entry): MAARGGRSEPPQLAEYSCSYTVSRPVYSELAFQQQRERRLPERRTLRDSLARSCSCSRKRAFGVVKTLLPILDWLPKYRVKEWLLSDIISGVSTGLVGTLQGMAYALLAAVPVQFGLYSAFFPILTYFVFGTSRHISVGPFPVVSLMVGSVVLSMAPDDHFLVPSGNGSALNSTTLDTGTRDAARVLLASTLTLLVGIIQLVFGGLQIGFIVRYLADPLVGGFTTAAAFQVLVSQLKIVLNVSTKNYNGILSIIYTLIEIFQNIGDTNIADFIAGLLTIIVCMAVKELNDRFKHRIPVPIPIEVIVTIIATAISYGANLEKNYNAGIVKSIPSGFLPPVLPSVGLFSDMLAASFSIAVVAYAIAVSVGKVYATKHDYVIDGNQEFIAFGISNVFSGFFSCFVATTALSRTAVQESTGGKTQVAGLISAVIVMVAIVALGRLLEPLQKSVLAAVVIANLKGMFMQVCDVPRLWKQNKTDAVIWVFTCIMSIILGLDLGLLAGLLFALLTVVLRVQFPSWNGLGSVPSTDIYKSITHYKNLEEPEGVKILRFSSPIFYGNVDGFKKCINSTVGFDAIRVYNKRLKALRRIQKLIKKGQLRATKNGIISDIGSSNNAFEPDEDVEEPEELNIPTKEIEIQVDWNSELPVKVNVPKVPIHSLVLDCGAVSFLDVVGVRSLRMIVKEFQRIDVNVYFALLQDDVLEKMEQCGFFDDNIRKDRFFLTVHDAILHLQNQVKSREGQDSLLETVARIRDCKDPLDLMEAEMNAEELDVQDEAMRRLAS
Test: Inhibition of mouse PDS stably expressed in FRT cells coexpressing EYFP-H148Q/I152L/F46L assessed as reduction in I-/Cl- exchange incubated for 10 mins by fluorescence based assay
Format: cell-based
Outline: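 Fischer rat thyroid cells stably co-expressing murine pendrin and the halide-sensing YFP variant were used for Cl–/I– exchange. An I–-containing solution was added to the cells, and exchange was followed as the rate of fluorescence decrease. Inhibition was read as a slower decline in fluorescence.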

| SMILES | IC50 [µM] |
| --- | --- |
| Cn1nc(COc2cc(F)c(F)c(F)c2)c2c1CCN(C(=O)Nc1ccc(Cl)cc1)C2 | 3.3 |
| Cn1nc(COc2cc(F)cc(F)c2)c2c1CCN(S(=O)(=O)c1ccc(C(F)(F)F)cc1)C2 | > 10 |
| Cn1nc(COc2cc(F)cc(F)c2)c2c1CCN(S(C)(=O)=O)C2 | > 10 |
| CCN(CC)S(=O)(=O)N1CCc2c(c(COc3cc(F)cc(F)c3)nn2C)C1 | > 10 |
| CCOC(=O)c1nn(C)c2c1CN(C(=O)Nc1ccc(Cl)cc1)CC2 | > 10 |
| Cn1nc(COc2ccc(F)c(F)c2)c2c1CCN(C(=O)Nc1ccc(Cl)cc1)C2 | 4.6 |
| Cn1nc(COc2cc(F)cc(F)c2)c2c1CCN(C(=O)Nc1ccc(Cl)cc1)C2 | 3.1 |
| Cn1nc(COc2cc(F)cc(F)c2)c2c1CCN(S(=O)(=O)c1ccc(Cl)cc1)C2 | > 10 |
| Cn1nc(COc2cc(F)cc(F)c2)c2c1CCN(C(=S)Nc1ccc(Cl)cc1)C2 | > 10 |
| Cn1nc(COc2cc(F)cc(F)c2)c2c1CCN(C(=O)Nc1ccc(Br)cc1)C2 | 3.3 |
| Cn1nc(COc2cc(F)cc(F)c2)c2c1CCN(C(=S)NC1CCCCC1)C2 | > 10 |
| Cn1nc(COc2cc(F)cc(F)c2)c2c1CCN(C(=O)NC(=O)c1ccccc1)C2 | > 10 |
| CC(C)NC(=O)N1CCc2c(c(COc3cc(F)cc(F)c3)nn2C)C1 | > 10 |
| CN(C)c1ccc(NC(=S)N2CCc3c(c(COc4cc(F)cc(F)c4)nn3C)C2)cc1 | > 10 |
| Cn1nc(COc2cc(F)cc(F)c2)c2c1CCN(C(=O)NC1CCCCC1)C2 | > 10 |
| Cn1nc(C(=O)O)c2c1CCN(C(=O)Nc1ccc(Cl)cc1)C2 | > 10 |

— ChEMBL document CHEMBL4346737, “Synthesis and evaluation of tetrahydropyrazolopyridine inhibitors of anion exchange protein SLC26A4 (pendrin)” (Bioorg Med Chem Lett, 2019)
